Experimental findings from ChEMBL document CHEMBL4811293, “Novel irreversible covalent BTK inhibitors discovered using DNA-encoded chemistry” (Bioorg Med Chem, 2021) are described below.

Test [1] concerns Tyrosine-protein kinase BTK (Homo sapiens), Q06187 [C481S]. In words: Binding affinity to BTK C481S mutant (unknown origin) by mass spectrometry analysis relative to control. More on the design: concentration or dose not given beside the values. In a few lines: (§1)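 Wild-type or C481S BTK incubated with compound for one hour. Samples diluted to 0.1 mg/ml protein in 5% acetonitrile/0.1% formic acid, then reversed-phase C4 LC (80 °C, acetonitrile/0.1% FA gradient, UV 214 and 280 nm) coupled to positive-mode ESI-MS for intact mass. Adduct read as the mass shift versus BTK alone.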
Tyrosine-protein kinase BTK (Homo sapiens), Q06187 [C481S], sequence (Q06187 whole entry C481S, the tested form may be a part): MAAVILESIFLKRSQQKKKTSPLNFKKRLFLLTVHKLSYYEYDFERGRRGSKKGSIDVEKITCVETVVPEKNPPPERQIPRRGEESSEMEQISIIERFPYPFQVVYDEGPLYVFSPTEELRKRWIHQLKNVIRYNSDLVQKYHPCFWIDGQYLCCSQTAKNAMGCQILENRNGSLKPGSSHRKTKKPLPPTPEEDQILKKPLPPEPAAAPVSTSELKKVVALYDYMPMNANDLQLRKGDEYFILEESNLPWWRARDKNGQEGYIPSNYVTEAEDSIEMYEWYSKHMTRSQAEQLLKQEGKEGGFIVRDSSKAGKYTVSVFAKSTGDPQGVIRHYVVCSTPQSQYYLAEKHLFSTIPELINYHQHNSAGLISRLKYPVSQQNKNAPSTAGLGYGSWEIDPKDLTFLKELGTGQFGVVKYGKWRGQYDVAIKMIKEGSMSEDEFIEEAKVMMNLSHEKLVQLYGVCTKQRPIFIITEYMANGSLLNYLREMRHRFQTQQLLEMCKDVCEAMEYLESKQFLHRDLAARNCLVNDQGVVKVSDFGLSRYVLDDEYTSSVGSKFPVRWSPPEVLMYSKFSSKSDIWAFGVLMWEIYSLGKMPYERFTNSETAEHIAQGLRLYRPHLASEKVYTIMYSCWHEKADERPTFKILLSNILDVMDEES

Test [2] concerns the target T1, Tyrosine-protein kinase BTK (Homo sapiens, UniProt Q06187). In words: Inhibition of recombinant human N-terminal His-tagged BTK expressed in baculovirus infected in Sf9 cells incubated for 1 hr by TR-FRET assay. In a few lines:
(§2)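 Proteros reporter displacement assay. BTK is preincubated with a Cy5-labelled ATP-competitive probe, then unlabelled competitor is added and signal recorded over 1 h, in technical triplicates. Data normalized to high and low controls at each time point. IC50 is apparent after 1 h. kobs comes from a mono-exponential decay fit excluding the first point, and is refit as kobs = kinact·[I]/(KI+[I]) to give kinact, KI and kinact/KI.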
In general terms: In TR-FRET formats the signal depends on donor and acceptor labels being close together.

Test [3] concerns the target T1, Tyrosine-protein kinase BTK. In words: Binding affinity to BTK (unknown origin) by mass spectrometry analysis relative to control. Also noted: concentration or dose not given beside the values. In a few lines: as §1
Test [4] deals with Tyrosine-protein kinase BTK (Homo sapiens, UniProt Q06187, C481S). The experiment in a line: Inhibition of recombinant human N-terminal His-tagged BTK C481S mutant expressed in baculovirus infected in Sf9 cells incubated for 1 hr by TR-FRET assay. In a few lines: (§3)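 Proteros reporter displacement assay: enzyme pre-incubated with Cy5-labelled ATP-competitive kinase inhibitor probe, then unlabeled competitor added. Signal recorded for 1 hour and normalized at each time-point to high (enzyme + probe, no competitor) and low (enzyme, no probe, with competitor) controls. Technical triplicates.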
Tyrosine-protein kinase BTK (Homo sapiens, UniProt Q06187, C481S), sequence (Q06187 2-659 C481S limits assumed): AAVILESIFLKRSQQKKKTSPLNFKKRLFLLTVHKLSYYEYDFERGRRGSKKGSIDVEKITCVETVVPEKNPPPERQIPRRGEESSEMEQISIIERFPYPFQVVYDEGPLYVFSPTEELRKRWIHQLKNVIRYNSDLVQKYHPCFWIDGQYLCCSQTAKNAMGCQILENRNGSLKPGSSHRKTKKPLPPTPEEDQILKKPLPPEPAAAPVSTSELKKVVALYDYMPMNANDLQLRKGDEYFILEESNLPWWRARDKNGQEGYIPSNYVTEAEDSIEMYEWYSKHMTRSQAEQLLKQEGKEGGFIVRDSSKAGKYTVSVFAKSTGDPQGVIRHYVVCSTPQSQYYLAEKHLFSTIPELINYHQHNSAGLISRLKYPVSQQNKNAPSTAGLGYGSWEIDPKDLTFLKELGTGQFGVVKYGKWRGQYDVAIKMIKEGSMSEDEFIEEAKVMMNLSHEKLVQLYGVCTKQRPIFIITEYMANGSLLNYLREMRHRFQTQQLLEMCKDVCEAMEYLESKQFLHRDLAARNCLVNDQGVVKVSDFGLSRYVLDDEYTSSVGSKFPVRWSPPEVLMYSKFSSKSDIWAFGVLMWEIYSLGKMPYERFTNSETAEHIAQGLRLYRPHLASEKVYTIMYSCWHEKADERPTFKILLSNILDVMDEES

Test [5] concerns Tyrosine-protein kinase BTK (Homo sapiens), Q06187 [C481S]. The experiment in a line: Inhibition of recombinant human N-terminal His-tagged BTK C481S mutant expressed in baculovirus infected in Sf9 cells assessed as residence time incubated for 1 hr by TR-FRET assay. The method, boiled down: as §3
Test [6] concerns the target T1, Tyrosine-protein kinase BTK. The experiment in a line: Inhibition of recombinant wild type human N-terminal His-tagged BTK expressed in baculovirus infected in Sf9 cells assessed as residence time incubated for 1 hr by TR-FRET assay. The method, boiled down:
as §3

For test [7] the target is unchanged. In words: Binding affinity to recombinant human BTK (389 to 659 residues) expressed in insect cells assessed as change in melting temperature at 50 uM incubated for 120 mins by thermal shift assay. The method, boiled down:
(§4)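 BTK (389-659), wild-type or C481S, at 5 μM with 50 μM compound for 120 min at room temperature in 20 mM HEPES pH 8.0, 0.5 mM TCEP, 150 mM NaCl, 0.01% Tween20, 0.5% DMSO. nanoDSF with a 20–95 °C ramp at 2.5 °C/min, tryptophan 350/330 nm ratio. Tm taken from the first-derivative maximum, three technical replicates. ΔTm is Tm with compound minus apo Tm.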

The target is the same in test [8]. In words: Inhibition of recombinant human N-terminal His-tagged BTK expressed in baculovirus infected in Sf9 cells assessed as inactivation constant incubated for 1 hr by TR-FRET assay. The method, boiled down:
as §2

Test [9] shares this target. In words: Inhibition of recombinant human N-terminal His-tagged BTK expressed in baculovirus infected in Sf9 cells assessed as inhibitory constant incubated for 1 hr by TR-FRET assay. The method, boiled down:
as §2

Test [10] concerns Tyrosine-protein kinase BTK (Homo sapiens), Q06187 [C481S]. In words: Binding affinity to recombinant human BTK C481S mutant (389 to 659 residues) expressed in insect cells assessed as change in melting temperature at 50 uM incubated for 120 mins by thermal shift assay. In a few lines: as §4
Test [11] has as its target T1, Tyrosine-protein kinase BTK. In words: Inhibition of recombinant human N-terminal His-tagged BTK expressed in baculovirus infected in Sf9 cells assessed as ratio of inactivation constant to inhibitory constant incubated for 1 hr by TR-FRET assay. The method, boiled down: as §2

Square brackets hold non-standard residues; d marks the D form. Peptide text beside a SMILES is read from it. * marks the point of attachment. Oic = O=C(O)[C@@H]1C[C@@H]2CCCC[C@@H]2N1; Phe(4-CN) = N#Cc1ccc(C[C@H](N)C(=O)O)cc1; Acryloyl = C=CC(=O)*

T1 sequence (Q06187 whole entry): as the sequence (Q06187 whole entry C481S, the tested form may be a part) above, with S481C counted along it

The IC50 is the concentration needed to halve the response being measured. On to `C=CC(=O)N1[C@H](C(=O)N[C@@H](Cc2ccc(C#N)cc2)C(=O)NC)C[C@@H]2CCCC[C@@H]21` (Acryloyl-[Oic]-[Phe(4-CN)]-NHMe), for which the Activity in test [1] came to 0%; in [3] it was 94.4%. The 50% inhibitory concentration (IC50) in test [2] is 36400 nM; in [4], more than 59200 nM.
As for `CNC(=O)[C@H]1Cc2c([nH]c3ccccc23)CN1C(=O)[C@@H](Cc1ccccc1)NC(=O)c1c[nH]c(C(N)=O)c1`, the TIME in test [5] was determined as 0.233 h; in [6], 0.567 h. Moreover, the IC50 was 22.7 nM in test [2] and 56.2 nM in test [4].
For orientation: ΔTm means the change in melting temperature against a reference sample. Broadly, the Ki is the equilibrium dissociation constant of an inhibitor or competing ligand from its target. For the molecule `CNC(=O)[C@@H](Cc1ccc(C#N)cc1)NC(=O)[C@@H](NC(=O)[C@@H]1CO1)c1ccccc1`, the ΔTm is 6.36 °C in test [7] and -0.15 °C in [10]. The Kinact in test [8] was 9.41 10^-3/s. Moreover, the results for the Activity in test [1] and in test [3] were 0% and 95.2%, respectively. Further, the concentration for half-maximal inhibition (IC50) was 84.2 nM in test [2] and more than 59200 nM in test [4]. Further, in test [9], the Ki stood at 1930 nM. For the same molecule, in test [11], the Ratio was found to be 4880 s⁻¹ M⁻¹.
Regarding `CNC(=O)[C@H]1Cc2c([nH]c3ccccc23)CN1C(=O)C[C@@H](Cc1cccc(F)c1)NC(=O)C1CO1` (stereo partly specified), in test [8], the Kinact was 1.54 10^-2/s. Also, the IC50 in test [2] is 232 nM; in [4], more than 59200 nM. For the same molecule, the Ki in test [9] is 9270 nM. Further, in test [11], the Ratio was determined as 1660 s⁻¹ M⁻¹.
As for `CNC(=O)[C@H]1Cc2c([nH]c3ccccc23)CN1C(=O)c1occc1CNc1ccc2nccnc2c1`, the TIME in test [5] was found to be 0.367 h; in [6], 0.15 h. Further, the figures for the shift in melting temperature (ΔTm) in [7] and in test [10] were 13.2 °C and 13.4 °C, respectively. The Activity in test [1] and in test [3] was 0% each time. In addition, the IC50 stood at 3.78 nM in [2] and 3.04 nM in test [4].
On to `C=CC(=O)N1CCC[C@H](CC(=O)N2Cc3[nH]c4ccccc4c3C[C@@H]2C(=O)NC)C1`, for which the ΔTm turned out to be 6.55 °C in [7] and 0.1 °C in test [10]. The Activity in test [1] was determined as 0%; in test [3] it was 97.9%. For the same molecule, the figures for the half-maximal inhibitory concentration (IC50) in [2] and in test [4] were 4760 nM and more than 59200 nM, respectively. For the same molecule, in test [11], the Ratio was 59.2 s⁻¹ M⁻¹.
In the case of `CNC(=O)[C@@H](Cc1ccc(C#N)cc1)NC(=O)[C@@H](NC(=O)[C@]1(C)CO1)[C@@H](C)OC(C)(C)C`, the ΔTm in test [7] turned out to be 4.51 °C; in test [10], 0.23 °C. Besides, the Kinact in [8] is 8.22 10^-3/s. Moreover, the Activity in [1] was found to be 0%; in [3], 92.3%. Moreover, the half-maximal inhibitory concentration (IC50) in test [2] is 58.1 nM; in [4] it was more than 59200 nM. The Ki in test [9] is 1250 nM. Besides, the Ratio in test [11] is 6580 s⁻¹ M⁻¹.
